We go through 38 variants from the RNAGym collection of RNA variant scans (doi:10.1126/science.aae0568).

Fewer inactive variants are shown than the library holds.

The chains are these.
B1: tRNA (parent)
chain: GUUCCGUUGGCGUAAUGGUAACGCGUCUCCCUCCUAAGGAGAAGACUGCGGGUUCGAGUCCCGUACGGAACG

The variants in the data set derive from B1. The experiment in a line: yeast fitness relative to wild type (ratio to wild type); higher = fitter; tRNA-Arg(CCU), competitive growth, 37 C, YPD. Put shortly:
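A pool of Saccharomyces cerevisiae strains, each with a tRNA-Arg(CCU) gene variant at the native genomic locus, was competed in YPD at 37°C for 24 hours across six parallel replicates. The variants had been chemically synthesised at a 3% per-site mutation rate over 69 sites, and gene amplicons before and after competition were read by 100-nucleotide paired-end sequencing. Darwinian fitness relative to wild type rested on changes in genotype frequencies. Genotypes required ≥ 100 starting reads, and estimates < 0.5 were set to 0.5.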
On to GUUCCGUUGGCGUAAUGGUAACGCGCCUCCCUGCUAAGGAGCAGACUGCGGGUUCGAGUCCCGUACGGAACG [U26C C33G A42C], for which the yeast fitness turned out to be 0.537.

On to GUUCCGUUGGCGUAAUGGUAACGCGCCUCCCUCCUAAGGAGAAGACUGCGGGUUCGCGUCCCGUACGGAACG [U26C A57C], for which the yeast fitness was determined as 0.611.

Take GUUCCGUUGGCGUAAUGGUAACGCGCCUCCCUACUAAGGUGAAGACUGCGGGUUCGAGUCCCGUACGGAACG [U26C C33A A40U]: the yeast fitness turned out to be 0.668.

As to GUUCCGUUGGCGUAAUGGUAACGCGCCUCCCUCCUAAGGAGAAGACUGCGGGUUCGAGUCCCGUACGGUACG [U26C A69U], the yeast fitness came out at 0.906.

As for GUUCCGUUGGCGUAAUGGUAACGCGCCUCCCUCCUAAGGAGAAGACUGUGGGUUCGAGUCCCGUACGGAACG [U26C C49U], the yeast fitness is 0.833.

As for GUUCCGUUGGCGUAAUGGUAACGCGCCUCCCUCCUAAGGAGAAGACUGAGGGUUCGAGUCCCGUACGGAACG [U26C C49A], the yeast fitness is 0.598.

On to GUUCCGUUGGCGUAAUGGUAACGCGCCUCCCUCCUAAGGAGAAGAGUGCGGGUUCGAGUCCGGUACUGAACG [U26C C46G C62G G67U], for which the yeast fitness was at most 0.5.

For GUUCCGUUGGCGUAAUGGUAACGCGCCUCCCUGCUAAGGAGAAGACUGCGGGUUCGAGUCCCGUACGGAACG [U26C C33G], the yeast fitness amounted to 0.632.

Turning to GUUCCGUUGGCGUAAUGGUAACGCGCCUCCCUUCUAAGGAGAAGACUGCGGGUUCGAGUCCCGUACGGAACG [U26C C33U], the yeast fitness amounted to 0.676.

GUUCCGUUGGCGUAAUGGUAACGCGCCUCCCUCCUAAGGAGAAGAAUGCGGGUUCGAGUCUCGUACGGAACG [U26C C46A C61U]: the yeast fitness was at most 0.5.

Take GUUCCGUUGGCGUAAUGGUAACGCGCCUCGCUCCUAAGGAGAAGACUGCGGGUUCGAGUCUCGUACGGAGCG [U26C C30G C61U A70G]: the yeast fitness is 0.689.

GUUCCGUUGGCGUAAUGGUAACGCGCGUCCCUCUUAUGGAGAGGGCUGCGGGUUCGGGUCCCGUACGGAACG [U26C C27G C34U A37U A43G A45G A57G]: the yeast fitness is at most 0.5.

Take GUUCCGUUGGCGUAAUGGUAACGCGCUUCCCUCCUAAGGAGAAGACUGCGGGUUCGAGUCCCGUACGGAACG [U26C C27U]: the yeast fitness was found to be 1.02.

As to GUUCCGUUGGCGUAAUGGUAACGCGCGUCCCUCCUAAGGAGAAGACUGCGGGUUCGAGUCCCGUACGGAACG [U26C C27G], the yeast fitness came out at 0.588.

As to GUUCCGUUGGCGUAAUGGUAACGCGCCUCCCUCUUAAGGAGAACACGGCGGGUUCGAGUCCCGUACGGAACG [U26C C34U G44C U47G], the yeast fitness was at most 0.5.

Regarding GUUCCGUUGGCGUAAUGGUAACGCGCCUCUCUCCUAAGGAGAAGACUGCGGGUUCGAGUACCGUACGGAACG [U26C C30U C60A], the yeast fitness was at most 0.5.

As to GUUCCGUUGGCGUAAUGGUAACGCGCCUCCCUCAUAAGGAGAAGACUGCGGGUUCGAGUCCCGUACGGAACG [U26C C34A], the yeast fitness was determined as 0.817.

Consider GUUCCGUUGGCGUAAUGGUAACGCGCCUCCCUCCUAAGGAGAAGUCUGCGGGAUCGAGACCCGUACGGAACG [U26C A45U U53A U59A], for which the yeast fitness amounted to 0.512.

In the case of GUUCCGUUGGCGUAAUGGUAACGCGCCUCCCUGCUAAGGAGCAGACUGCGGGUUCGAGUCCCGUACCGAACG [U26C C33G A42C G67C], the yeast fitness was at most 0.5.

With GUUCCGUUGGCGUAAUGGUAACGCGCCUCCCUCCUAAGGAGAAGAGUGCGGGUUCGAGUCCCAUACGGAACG [U26C C46G G63A], the yeast fitness is at most 0.5.

As for GUUCCGUUGGCGUAAUGGUAACGCGCCUCCCUCCUAAGGAGAAGACUGCGGGUUCGAGUCACGUAUGGAACG [U26C C61A C66U], the yeast fitness was determined as 0.525.

Regarding GUUCCGUUGGCGUAAUGGUAACGCGCCUCACUCCUAAGGAGAAGACUGCGGGUUCGAGUCCCGUACGGAACG [U26C C30A], the yeast fitness came to 0.815.

As for GUUCCGUUGGCGUAAUGGUAACGCGCCUCGCUCCUAAGGAGAAGACUGCGGGUUCGAGUCCCGUACGGAACG [U26C C30G], the yeast fitness is 0.651.

For the variant GUUCCGUUGGCGUAAUGGUAACGCGCCUCCCUCCUAAGGAGAAGACUGCGGGUUCGAGUCCCGUAGGGCACG [U26C C66G A69C], the yeast fitness is at most 0.5.

Turning to GUUCCGUUGGCGUAAUGGUAACGCGCCUUCCUCCUAAGGAGAAGACUGCGGGUUCGAGUCCCAUACGGAACG [U26C C29U G63A], the yeast fitness came to 0.672.

With GUUCCGUUGGCGUAAUGGUAACGCGCCUCCCUUCUAAGGAGAAGACUGCGGGUUUGAGUUCCGUACGGAACG [U26C C33U C55U C60U], the yeast fitness is at most 0.5.

For GUUCCGUUGGCGUAAUGGUAACGCGCCUCCCUCCUAAAGAGACGACUGCGGGUUCGAGUCCCGUCCGGAACG [U26C G38A A43C A65C], the yeast fitness was at most 0.5.

As for GUUCCGUUGGCGUAAUGGUAACGCGCCUAACUCCUAAGGAGAAGUCUGCGGGUUCGAGUCCCGUACGGAACG [U26C C29A C30A A45U], the yeast fitness is 0.582.

Regarding GUUCCGUUGGCGUAAUGGUAACGCGCCUCCUUCCUAAGGAGAAGACUGUGGGUUCGAGUCCCGUAGGGAACG [U26C C31U C49U C66G], the yeast fitness was at most 0.5.

Turning to GUUCCGUUGGCGUAAUGGUAACGCGCCUGCCUCCUAAGGAGAAGACUGUGGGUUCGAGUCCCGUACGGUACG [U26C C29G C49U A69U], the yeast fitness was 0.588.

With GUUCCGUUGGCGUAAUGGUAACGCGCCUCCCUCCUAAGGAGAAGUCUGCGGGUUCGAGUCCCGUACGGAACG [U26C A45U], the yeast fitness is 0.716.

Take GUUCCGUUGGCGUAAUGGUAACGCGCCUCGCUCCUAAGGAAAAGACUGCGGGUUCGAGUCCCGCACGGAACG [U26C C30G G41A U64C]: the yeast fitness was at most 0.5.

On to GUUCCGUUGGCGUAAUGGUAACGCGCGUCCCUCCUAAGGAGAAGACUGCGGGUUCGAGUUCCGUACGGAACG [U26C C27G C60U], for which the yeast fitness is at most 0.5.

GUUCCGUUGGCGUAAUGGUAACGCGCAUCCCUCUUAAGGAAAAGACUGCGGGUUCGAGUCCCGUACGGAACG [U26C C27A C34U G41A]: the yeast fitness is at most 0.5.

As for GUUCCGUUGGCGUAAUGGUAACGCGCCUCCCUCGUAAGGAGAAGACUGCGGGUUCGAGUCCCGUACGGACCG [U26C C34G A70C], the yeast fitness was at most 0.5.

On to GUUCCGUUGGCGUAAUGGUAACGCGCCUGCCUCCUAAGGAGAAGACUGCGGGUUCGAGUCCCGUGGGCAACG [U26C C29G A65G C66G G68C], for which the yeast fitness is at most 0.5.

As for GUUCCGUUGGCGUAAUGGUAACGCGCCUACCUCAUAAGGAGAAGACUGCGGGUUCGAGUCCCGUACGGAACG [U26C C29A C34A], the yeast fitness is at most 0.5.

For GUUCCGUUGGCGUAAUGGUAACGCGCCUCCCUCCUAAGGAGAAGACUGCGGGUUCGAGUCCUGUACGGAACG [U26C C62U], the yeast fitness was 0.823.
